HSF1 inh – HSF1 inhibition | NIH3T3-HGL HSE-luciferase, MG132-induced, luminescence 8 h; hits give low values | activity change, negative = inhibition, % at 7.5 µM (by protocol) | actives 0.77% (n = 300,000);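 active = more than half of replicate wells show activity change below -50%, luminescence cut by over half; inconclusive = some wells, but at most half, below -50%; inactive = no replicate well below -50%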;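 note: luciferase reports HSF-1 transcriptional activity via heat shock element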
NS3 helicase inh – blocks Hepatitis C virus NS3 helicase unwinding; NS3 helicase DNA unwinding, Cy5 molecular beacon fluorescence; inhibition, % at 10.9 µM; actives 0.56% (n = 290,000);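 active = inhibition above the mean of all tested compounds plus 3 SD, set per campaign, cut at about 35% in these data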
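Control set: DMSO versus 110 µM thioflavine S; Material: NS3 helicase fragment of HCV; Measured by: Cy5 fluorescence at 0 and 60 min, beacon hairpin quenching; Read-out basis: percent inhibition from t60/t0 fluorescence ratio; Times: reaction time 60 min, 25 °C; Repeats: single replicate; Compound dosing: single dose, 10.9 µM nominal final, DMSO 0.8% final.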
HSF1 activator – increases HSF-1 driven luciferase reporter signal; NIH3T3-HGL HSF-1 luciferase reporter, MG132, 8 h; 100% = twice DMSO control signal; activation, % at 9 µM; actives 1.7% (n = 300,000); AID 504408;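 active = mean replicate activation of at least 50% with a set share of replicates each reaching 50%; inconclusive = only one of those two conditions met; inactive = mean below 50% and too few replicates reaching it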
Lipid droplet – hepatic lipid droplet formation modulation; AML12 mouse hepatocytes, oleate lipid droplets, BODIPY imaging; inhibition, % at 6.5 µM; actives 0.4% (n = 240,000); AID 1656;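 active = lipid droplet intensity inhibited by at least 50%, with more than 500 cells counted; inconclusive = wells with under 300 cells, treated as cytotoxic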
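Test system: AML12 hepatocytes (mouse); reagent: oleate loading, 100 µM; dosing: one dose, 6.5 µM compound; incubation: overnight exposure; signal: fluorescence imaging, 20x objective, two fields per well; read-out basis: % inhibition of corrected integrated BODIPY droplet signal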
HSP90 inh – blocks HSP90-mediated luciferase refolding in reticulocyte lysate. Rabbit reticulocyte lysate, luciferase refolding luminescence, 3 h. inhibition, % at 5.6 µM. actives 0.91% (n = 290,000);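 active = inhibition above the screen-wide mean plus 3 SD, computed separately per campaign, cut at about 16% in these data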;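 note: inhibitors lower the luminescence because luciferase stays unfolded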
HSP90 confirm – HSP90 inhibition, confirmation assay | shares compounds with HSP90 inh | inhibition, % at 5.9 µM | rabbit reticulocyte lysate, luciferase refolding luminescence, 3 h | actives 64% (n = 2,300); in the data active = inhibition above about 18%
luciferase ctr – counter-screen for HSP90 inhibitors: inhibitors of firefly luciferase; shares compounds with HSP90 inh; purified native firefly luciferase, luminescence; inhibition, % at 5.9 µM; actives 48% (n = 2,300); AID 1847;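 active = inhibition above the mean inhibition of all tested sample wells plus 3 SD, cut at about 10% in these data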
Target sequence (P08659 whole entry, looked up): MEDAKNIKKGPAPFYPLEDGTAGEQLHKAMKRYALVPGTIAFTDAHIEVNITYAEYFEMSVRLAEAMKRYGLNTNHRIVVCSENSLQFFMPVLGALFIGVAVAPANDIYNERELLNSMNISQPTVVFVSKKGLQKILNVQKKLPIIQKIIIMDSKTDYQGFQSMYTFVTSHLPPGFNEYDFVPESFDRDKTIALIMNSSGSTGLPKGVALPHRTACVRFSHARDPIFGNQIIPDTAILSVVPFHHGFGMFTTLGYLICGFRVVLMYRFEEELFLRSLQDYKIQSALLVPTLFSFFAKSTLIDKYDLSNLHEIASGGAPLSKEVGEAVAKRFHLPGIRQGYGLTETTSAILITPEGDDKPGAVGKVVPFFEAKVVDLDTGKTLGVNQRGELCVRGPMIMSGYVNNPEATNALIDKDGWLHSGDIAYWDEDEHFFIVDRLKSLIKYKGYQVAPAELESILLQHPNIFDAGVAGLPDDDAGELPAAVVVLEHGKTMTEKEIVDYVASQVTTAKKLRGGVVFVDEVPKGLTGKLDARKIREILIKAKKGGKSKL
Of the large screens only hits and unclear results are named; the others gave an inactive call (follow-up assays come after a bar, where shown). This is a sample that favours compounds with a hit; in the whole collection about 3.8% have one here.

O=C(CSc1ncccn1)Nc1cc(Cl)ccc1[N+](=O)[O-]	none
Cc1cc(NO)nc(-c2ccc(Br)cc2)n1	HSP90 inh 81 (no result: Lipid droplet) | HSP90 confirm 79 | luciferase ctr inactive
Oc1c(C=Nc2ccc(Cl)cn2)sc2ccccc12	HSP90 inh 24 | HSP90 confirm 42 | luciferase ctr 18
O=C(O)c1ccccc1OC(=O)C12CC3CC(CC(C3)C1)C2	none
Oc1c(C=Nc2ccccc2)sc2ccccc12	HSP90 inh 38 | HSP90 confirm 84 | luciferase ctr 80
Cc1cc(C(=O)Cn2nnc3ccccc3c2=O)c(C)n1Cc1cccs1	HSP90 inh 34.5 (no result: Lipid droplet) | HSP90 confirm 52.7 | luciferase ctr 45.0
CC(C)N(C(=O)Nc1ccc2nsnc2c1)C(C)C	HSP90 inh 29 | HSP90 confirm inactive | luciferase ctr inactive
CCC1(c2ccc(F)cc2)NC(=O)N(CC(=O)Nc2ccccc2Cl)C1=O (centres undefined)	none
Cc1cccc(C(=O)N2CCN(c3ccc(C(F)(F)F)cn3)CC2)c1C	HSP90 inh 38 | HSP90 confirm inactive | luciferase ctr inactive
O=C(Cc1nc2ccccc2[nH]1)c1cccc([N+](=O)[O-])c1	HSP90 inh 20 | HSP90 confirm 27 | luciferase ctr inactive
Cn1cc(CN2CCN(Cc3ccccc3)C(CCO)C2)c(-c2ccccc2)n1 (centres undefined)	none
Cc1c(C(=O)Nc2cc(F)cc(F)c2)cnn1-c1ccccc1	none
CCCc1nn(C)c(C(=O)Nc2ccccc2)c1Cl	HSP90 inh 36 | HSP90 confirm 52 | luciferase ctr 54
C/C(CC(=O)Nc1ccc(C)c(Cl)c1)=N\NC(=O)c1cccc(O)c1	none
Cn1cccc1CC(=O)NNC(=O)Nc1ccc(Cl)cc1	none
OCC1OC(Oc2c[nH]c3ccccc23)C(O)C(O)C1O (centres undefined)	none (no result: NS3 helicase inh, Lipid droplet, HSP90 inh)
O=C(O)c1cccc(Cn2c(Cl)c(/C=N/NC(=O)c3ccc(O)cc3)sc2=O)c1	none
CCc1cccc(C)c1Nc1nc2ccccc2n2cnnc12	none (no result: Lipid droplet)
Cc1oc(-c2ccc(-c3ccccc3)cc2)nc1CN(C)C1CCOC1 (centres undefined)	HSP90 inh 75 | HSP90 confirm 86 | luciferase ctr inactive
N/C(=N\OC(=O)c1ccccc1Cl)c1ccccn1	HSP90 inh 73 (no result: Lipid droplet) | HSP90 confirm 68 | luciferase ctr 89
Cn1cccc1C(=O)NCCc1ccccc1	HSP90 inh 19 | HSP90 confirm 39 | luciferase ctr 26
CSc1cccc(CN2CCCC(CNC(=O)c3ccc(F)cc3)C2)c1 (centres undefined)	none
O=C(O)c1ccc(COc2ccc3c4c(c(=O)oc3c2)CCC4)o1	HSP90 inh 78.4 (no result: Lipid droplet) | HSP90 confirm 79.4 | luciferase ctr 33.5
COCCn1c(C)cc(C(=O)CSc2n[nH]c(N)n2)c1C	none
NNC(=S)Nc1ccccc1Cl	HSF1 inh -53, HSP90 inh 45 | HSP90 confirm 27 | luciferase ctr inactive
CCN(CC(=O)Nc1cc(Cl)ccc1C)C(=O)c1ccc2c(=O)n3c(nc2c1)CCC3	none (no result: NS3 helicase inh, Lipid droplet, HSP90 inh)
CCOc1ccccc1C=NN=Cc1ccccc1O	none (no result: NS3 helicase inh, Lipid droplet, HSP90 inh)
Cn1cccc1C(=O)NCCc1ccc(Cl)cc1	none
COc1ccc(NC2CCCN(C(=O)Cn3ccc(C)n3)C2)cc1OC (centres undefined)	none
Nc1ccc(Br)c2cccnc12	HSP90 inh 17.3 | HSP90 confirm inactive | luciferase ctr inactive
O=C1N/C(=N\S(=O)(=O)c2ccccc2)S/C1=C\c1cc([N+](=O)[O-])ccc1O	HSP90 inh 53.6 | HSP90 confirm inactive | luciferase ctr inactive
CC1(C)CCC[C@]2(C)C(CS(=O)c3ccccc3)=C(C=O)CC[C@@H]12 (some centres undefined)	none (no result: NS3 helicase inh, Lipid droplet, HSP90 inh)
C=C1N(C)c2cc([N+](=O)[O-])c(N)cc2C1(C)C	none
C(=N\Nc1nc2ccccc2[nH]1)/c1ccc2ncccc2c1	none
Oc1c(C=Nc2cccnc2)sc2ccccc12	HSP90 inh 23 | HSP90 confirm 16 | luciferase ctr 18
CCC(=O)Nc1cc(C(=O)OCC(=O)c2ccccc2)ccc1C	HSP90 inh 20 | HSP90 confirm 45 | luciferase ctr inactive
